The text below walks through data of paper PMC7391373 (ACS Omega, 2020).

A short description of series [1]: biochemical assays, liver and kidney function tests. Format: in vivo, Mus musculus. The method, boiled down:
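In P. berghei-infected Laca mice (oral dosing once daily D0–D3), blood was collected from the tail vein on day 10 and from survivors on day 28. Serum ALP, SGOT, SGPT and bilirubin (liver) and urea and creatinine (kidney) were measured with commercial diagnostic kits. Data are mean ± SD, five mice per group.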

Series [2] deals with RAW 264.7 murine macrophage cells. Nature of the series: determination of nitric oxide. The format is cell-based.
For series [3], the system named is P. falciparum RKL-9 (chloroquine-resistant). Kind of series: schizont maturation inhibition assay, RKL-9 strain. Format: cell-based, Plasmodium falciparum. The method in brief:
(§1)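 P. falciparum (3D7 chloroquine-sensitive; RKL-9 chloroquine-resistant) was cultured in A+ human erythrocytes in RPMI-1640 with 10% human AB+ serum. Ring-synchronized parasites (2–3% parasitemia, 1.8% final haematocrit) were exposed in duplicate to test compound at 1–16 μg/mL for 48 h at 37 °C, 5% CO2. Positive controls were chloroquine 10 μM and artesunate 2 μM. Schizont inhibition versus controls was scored on Giemsa smears. SI was calculated as CC50 (HeLa/fibroblasts) divided by IC50.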

The conditions of series [4]: acute toxicity; oral administration; cited from earlier work.
Series [5] deals with Plasmodium berghei (NK-65). Kind of series: in vivo suppressive activity, Peter's 4 day test. Particulars: for chemosuppression (%), day 5 / parasitemia (%), day 5 / mean survival time (MST): mice; for parasitemia (%), day 28: surviving mice. The method in brief:
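Peters 4-day suppressive test in Laca Swiss albino mice (6–8 weeks, 25 ± 2 g), five per group. On D0, mice received 1 × 10^6 P. berghei NK-65-infected erythrocytes i.p. Dosing began 1 h post-inoculation, oral, once daily D0–D3 (0.2 mL). Giemsa tail smears were taken 24 h after the last dose. Chemosuppression was calculated from mean parasitemia relative to infected controls. Survival and parasitemia were followed to day 28.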

Series [6] relates to P. falciparum 3D7 (chloroquine-sensitive). Kind of series: schizont maturation inhibition assay, 3D7 strain. The format is cell-based, Plasmodium falciparum. The method in brief:
as §1

A short description of series [7]: in vitro cytotoxicity, MTT assay, dermal fibroblasts. Format: cell-based. The conditions noted are these: human, primary culture of normal human dermal fibroblasts. The method in brief:
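HeLa cells and primary normal human dermal fibroblasts (fibroblasts used within seven passages) were kept in DMEM with 10% fetal calf serum and 2 mM glutamine at 37 °C, 5% CO2. Cells were seeded at 5000–10 000 per well; after 24 h they received test compound (10–640 μg) in duplicate for 48 h. MTT (1 mg/mL stock) was added for 1 h, formazan was dissolved in DMSO, and OD was read at 450 nm.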
Background: Formazan colour is commonly taken as a measure of viable cells.

[8] abbreviates: monotherapy 10 mg/kg oral OD D0–D3.
Setting [9] is: monotherapy 20 mg/kg oral OD D0–D3.
Where [10] appears, read: monotherapy 50 mg/kg oral OD D0–D3.
Setting [11] is: monotherapy 100 mg/kg oral OD D0–D3.
Setting [12] is: monotherapy 4 mg/kg oral OD D0–D3.

Usually IC50 stands for the midpoint of a concentration-inhibition curve. High values mean a need for much substance, low ones inhibition by little substance. A word on the LD50: it is the dose at which mortality reaches 50%. Usually viability stands for the share of living cells, or the viability signal relative to a control. In the case of `COC(=O)[C@@H]1Cc2c([nH]c3ccccc23)[C@@H](c2ccc3c(c2)OCO3)N1` [9a, (1R,3S)-methyl 1-(benzo[d][1,3]dioxol-5-yl)-2,3,4,9-tetrahydro-1H-pyrido[3,4-b]indole-3-carboxylate], the “levels of renal function biomarkers (creatinine, urea)” value in series [1] (monotherapy 100 mg/kg) is on record as “within the normal range”. In addition, the “levels of ALP, SGOT, SGPT, and bilirubin” value in series [1] (monotherapy 50 and 100 mg/kg, day 10 and day 28) is reported as “within normal range”. Besides, in series [2] (100 μg/mL), the “nitrite production from macrophages” value was “comparable to the normal cells”. The “selectivity index (SI)” value in series [3] (CC50 / IC50 on RKL-9) and in series [6] (CC50 / IC50 on 3D7) was greater than 10 throughout. Further, the IC50 is less than 1 µg/mL in series [3] (Plasmodium falciparum, 48 h, RKL-9 strain) and less than 1 µg/mL in series [6] (Plasmodium falciparum, 3D7, 48 h, 3D7 strain, 48 h). Further, the inhibition at 1 µg/mL in series [3] (Plasmodium falciparum, read-out: inhibition (schizont maturation)) was greater than 75%; in series [6] (Plasmodium falciparum, 3D7, read-out: inhibition (schizont maturation)), greater than 75%. Moreover, the LD50 in series [4] is greater than 4000 mg/kg. Further, the “chemosuppression (%), day 5” value in series [5] (setting [8]) amounted to 40.49%; in series [5] (setting [9]) it was 46.82%; in series [5] (setting [10]) it was 64.76%; in series [5] (setting [11]) it was 91.19%. For the same compound, the “parasitemia (%), day 5” value in series [5] (setting [8]) is given as 17.31 ± 2.40 (n = 5) %; in series [5] (setting [9]), 15.47 ± 2.69 (n = 5) %; in series [5] (setting [10]) it was 10.25 ± 4.93 (n = 5) %; in series [5] (setting [11]), 2.56 ± 1.71 (n = 5) %. Besides, the “parasitemia (%), day 28” value in series [5] (setting [10]) is on record as 3.43 ± 0.51 (n = 2) %; in series [5] (setting [11]), 2.41 ± 0.97 (n = 3) %. Also, the “mean survival time (MST)” value in series [5] (monotherapy 50 mg/kg) came to 21.8 ± 6.09 days; in series [5] (monotherapy 100 mg/kg) it was 22.6 ± 7.79 days. In series [7], this compound registered a viability at 48 h, 640 μg/mL of 56.5 ± 5.07%.
Turning to `CCN(CC)CCCC(C)Nc1ccnc2cc(Cl)ccc12` (centres unmarked) [chloroquine, reference compound], the inhibition at 10 µM in series [3] (Plasmodium falciparum) was 96.8%. In series [5] (setting [8]), the “chemosuppression (%), day 5” value amounted to 94.22%; the “parasitemia (%), day 5” value is on record as 1.68 ± 1.06 (n = 5) %; the “parasitemia (%), day 28” value is 0 ± 0 (n = 5) %. Also, the inhibition at 10 µM in series [6] (Plasmodium falciparum, 3D7) was determined as 96.8%.
`C[C@H]1[C@H](OC(=O)CCC(=O)O)O[C@@H]2O[C@@]3(C)CC[C@H]4[C@H](C)CC[C@@H]1[C@@]24OO3` [artesunate, reference compound]: the “nitrite production from macrophages” value in series [2] (2 μM) is reported as “comparable to the normal cells”. The inhibition at 2 µM in series [3] (Plasmodium falciparum) was found to be 100%; in series [6] (Plasmodium falciparum, 3D7), 100%. Besides, the “chemosuppression (%), day 5” value was 94.01% in series [5] (setting [12]) and 99.89% in series [5] (setting [10]). Further, the figures for the “parasitemia (%), day 5” value in series [5] (setting [12]) and in series [5] (setting [10]) were 1.74 ± 0.83 (n = 5) % and 0.03 ± 0.01 (n = 5) %, respectively. In addition, the “mean survival time (MST)” value in series [5] (monotherapy 4 mg/kg) is 18.6 ± 2.19 days; in series [5] (monotherapy 50 mg/kg) it was 22.4 ± 5.77 days. The “parasitemia (%), day 28” value in series [5] (setting [10]) is 0 ± 0 (n = 2) %.
